The source made the active and inactive calls. The calls are words filed in the database; no cut-off is given here.

The target of assay [1] is T1, Ribonuclease pancreatic (Bos taurus) (UniProt P61823).
T1 sequence (whole entry): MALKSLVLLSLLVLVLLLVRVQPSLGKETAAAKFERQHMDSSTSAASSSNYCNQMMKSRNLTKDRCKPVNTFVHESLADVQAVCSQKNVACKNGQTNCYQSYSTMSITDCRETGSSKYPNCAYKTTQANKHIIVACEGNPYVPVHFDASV
The experiment in a line: Inhibition of bovine pancreatic RNase A assessed as effect on tRNA degradation by agarose gel based assay. Summed up:
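Qualitative gel: RNase A (stock 6.87 µM; 1.37 µM in figure) preincubated 3 h with compound at three levels (0.10–0.31 or 0.13–0.40 mM). Aliquots then mixed with yeast tRNA (5 mg/mL stock) for 30 min, run on 1.1% agarose gel, and residual tRNA stained with ethidium bromide under UV.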

The next assay addresses T2, Ribonuclease pancreatic (Bos taurus, UniProt P61823).
T2 sequence (P61823 whole entry): T1 sequence (whole entry)
The experiment in a line: Inhibition of bovine pancreatic RNase A by spectrophotometric method. The procedure, abridged: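 Bovine pancreatic RNase A; spectrophotometric initial-velocity assay with 2′,3′-cCMP substrate in 0.1 M Mes-NaOH pH 6.0, 0.1 M NaCl. Ki taken from Dixon plots (1/V vs [I]) by the competitive equation; at least three repeats per set.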

Assay [2] deals with T1, Ribonuclease pancreatic (Bos taurus). The assay can be described thus: Inhibition of bovine pancreatic RNase A ribonucleolytic activity assessed as reduction of tRNA degradation at 0.32 mM by precipitation assay relative to control. Also on record: scale not given: the % may be the effect or the level left. The procedure, abridged:
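Bond precipitation assay: RNase A (1.10 µM) preincubated with compound (0.32 mM) 2 h at 37 °C. Then tRNA added in Tris-HCl pH 7.5 with 5 mM EDTA and 0.5 mg/mL HSA, 30 min at 25 °C. Quenched with ice-cold perchloric acid/uranyl acetate, 30 min on ice, centrifuged; supernatant A260 compared with control.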

Assay [3] shares this target. The assay can be described thus: Inhibition of bovine pancreatic RNase A assessed as effect on tRNA degradation at 0.14 mM by agarose gel based assay. The procedure, abridged: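 Comparative gel: RNase A (stock 6.29 µM; 1.26 µM in figure) preincubated 3 h with compound (0.14 mM). Aliquots then mixed with yeast tRNA (5 mg/mL stock) for 30 min, run on 1.1% agarose gel, and residual tRNA viewed by ethidium bromide under UV.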

By Ki is commonly meant the dissociation constant of the complex between target and ligand, obtained from inhibition or displacement. `CCOC(=O)C1CCN(C[C@H]2O[C@@H](n3ccc(=O)[nH]c3=O)[C@H](O)[C@@H]2O)CC1`: the result in assay [1] was Active. At Ribonuclease pancreatic, this compound yielded a Ki of 77 µM. The Activity in assay [2] is 30%.
Consider `O=c1ccn([C@@H]2O[C@H](CO)[C@@H](O)[C@H]2OP(=O)(O)O)c(=O)[nH]1`, for which, on Ribonuclease pancreatic, the Ki was 7.1 µM.
`Nc1ccn([C@@H]2O[C@H](CO)[C@@H](OP(=O)(O)O)[C@H]2O)c(=O)n1` gave an inhibition constant Ki on Ribonuclease pancreatic of 103 µM.
At Ribonuclease pancreatic, `O=c1ccn([C@@H]2O[C@H](CO)[C@@H](OP(=O)(O)O)[C@@H]2O)c(=O)[nH]1` gave a Ki of 6 µM.
`O=c1ccn([C@@H]2O[C@H](CN3CCOCC3)[C@@H](O)[C@H]2O)c(=O)[nH]1`: the outcome in assay [1] and in assay [3] was Active. Also, in assay [2], the Activity amounted to 12%.
In turn, `Cc1cn([C@H]2C[C@H](O)[C@@H](COP(=O)(O)OP(=O)(O)O[C@H]3[C@@H](O)[C@H](n4cnc5c(N)ncnc54)O[C@@H]3CO)O2)c(=O)[nH]c1=O` came in with a Ki on Ribonuclease pancreatic of 0.041 µM.
Turning to `O=c1ccn([C@@H]2O[C@H](CN3CCCC3)[C@@H](O)[C@H]2O)c(=O)[nH]1`, the result in assay [1] and in assay [3] was Active. Moreover, the Activity in assay [2] came out at 12%.
Regarding `Cc1cn([C@H]2C[C@H](O)[C@@H](CN3CCCC3)O2)c(=O)[nH]c1=O`, the result in assay [1] and in assay [3] was Active. Also, the Activity in assay [2] was 5%.
For the compound `Cc1cn([C@H]2C[C@H](O)[C@@H](CN3CCCCC3)O2)c(=O)[nH]c1=O`, the outcome in assay [1] and in assay [3] was Active. Also, the Activity in assay [2] was 5%.
Turning to `O=c1ccn([C@@H]2O[C@H](CN3CCCCC3)[C@@H](O)[C@H]2O)c(=O)[nH]1`, the outcome in assay [1] and in assay [3] was Active. Further, the Activity in assay [2] was found to be 12%.
`O=c1ccn([C@@H]2O[C@H](CO)[C@@H](OP(=O)(O)O)[C@H]2O)c(=O)[nH]1` yielded a Ki at Ribonuclease pancreatic of 82 µM.

These data come from ChEMBL document CHEMBL1140896, “Morpholino, piperidino, and pyrrolidino derivatives of pyrimidine nucleosides as inhibitors of ribonuclease A: synthesis, biochemical, and crystallographic evaluation” (J Med Chem, 2009).
